# Bioassay records: PubChem, several laboratories
# Only a selection was taken, and hits are over-represented in it overall.
# HCT116 PTEN-null: growth suppressors of cells with PTEN tumor suppressor deletion; 1.2% of 140,000 active; HCT116 PTEN-null viability, CellTiter-Glo, 60 h; hits give low values; viability, % at 10 µM;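 active = viability at or below a set limit, 4 SD under the median of all tested compounds, cut at about 3.7% in these data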;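 also: PTEN knockout HCT116 line with beta catenin targeted HCT116 as companion control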
# H69AR growth 86K: growth inhibitors of human H69AR lung tumor cells. H69AR lung tumor viability, ATP luminescence, 72 h; hits give low values. viability, % at 10 µM. 6% of 85,000 active. AID 598;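 active = viability at or below 40%; inactive = viability above 40%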;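 also: multidrug resistant small cell line overexpressing MRP-1 efflux transporter; 100% = mean luminescence of untreated control wells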
# HUVEC prolif 384: inhibitors of human endothelial cell proliferation. 1.1% of 86,000 active. HUVEC proliferation, CellTiter-Glo luminescence, 72 h; hits give low values. viability, % at 10 µM (by protocol). AID 648;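 active = viability at or below 30%; inactive = viability above 30%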;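 also: 100% = median luminescence of DMSO-only cell control wells on each plate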
# bCat KO growth: beta-catenin-lacking colon tumor cell growth suppression. viability, % at 10 µM. 1.5% of 140,000 active. HCT116 beta-catenin knockout viability, CellTiter-Glo, 60 h; hits give low values. AID 818;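 active = viability at or under a set limit, the compound median less 4 SD, cut at about 6% in these data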;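 also: 0% = Hyamine 1622 control at 20 µM and 100% = untreated cell control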
# Lung fibro prol: blocks proliferation of human lung fibroblasts. 1.1% of 85,000 active. AID 719. LL 47 human lung fibroblast viability, ATP luminescence; hits give low values. viability, % at 10 µM;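 active = viability at or below 50% in the single dose screen; inactive = viability above 50%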;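 also: compound exposure lasted 72 h before the ATP readout; 100% = median luminescence of untreated cell-only wells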
#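 test system = LL 47 human lung fibroblasts | amount = 1,150 fibroblasts seeded per well | medium = 15% FBS in IMEM | times = overnight cell rest, 72 h compound treatment at 37 °C | measured by = CellTiter-Glo luminescence measuring cellular ATP | read-out = viability percentage against median untreated-cell control | benchmarks = cell-only wells, no compound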
# Phagocytosis inh: blocks phagocytosis by macrophages; J774A.1 macrophage IgG-bead phagocytosis, imaging; inhibition, % at 5 µM; 0.07% of 110,000 active;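 active = inhibition above the mean of the plate negative controls plus 5 SD, cut at about 13% in these data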;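 also: phagocytic index as fraction of beads internalized from green versus red external bead signal; plate controls were DMSO negative control for no effect and cytochalasin-D positive control for full effect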
# * marks the source's active call; other numbers are inactive results; · = not tested or not shown.
SMILES,HCT116 PTEN-null,H69AR growth 86K,HUVEC prolif 384,bCat KO growth,Lung fibro prol,Phagocytosis inh
CCOCCCNC(=O)C1CCN(c2cc(C)nc3c(-c4ccc(OC)c(OC)c4)c(C)nn23)CC1,63,33*,106,72,106,0
COc1cccc(C(=O)Nc2ccc(-c3nc4ccccc4o3)c(O)c2)c1,30,9.5*,74,55,79,0
Cc1cccc(S(=O)(=O)C(C#N)c2nc3ccccc3nc2N2CC(C)OC(C)C2)c1 (centres undefined),84,70,74,89,85,-1
CCOC(=O)c1[nH]c2cc(OC)c(OC)cc2c1NC(=O)c1ccc2c(c1)OCO2,112,26*,88,102,68,·
CCOC(=O)c1[nH]c(C)c(C(=O)Nc2cccc(Cl)c2C)c1C,24,15*,46,30,81,-2
CCOc1ccccc1C(=O)N1CCC(n2nnc3cc(C(F)(F)F)ccc32)CC1,81,39*,80,77,98,0
O=S(=O)(c1ccc(Br)cc1)N1CCCC1c1nc2ccccc2s1 (centres undefined),86,·,·,84,·,·
C=CCOc1nc2c(c(=O)n(C)c(=O)n2C)n1Cc1ccc(Cl)cc1,72,75,96,66,96,-3
CCCNC(=O)c1c(N)n(-c2ccc3c(c2)OCO3)c2nc3ccccc3nc12,36,8.6*,46,20,7.6*,-1
Cc1cccc(-c2noc(-c3cc4ccccc4oc3=O)n2)c1,92,·,·,83,·,·
CC(OC(=O)c1snc(C(=O)NC2CCCCC2)c1N)C(=O)NC1CCCCC1 (centres undefined),82,23*,78,88,71,·
CCOc1ccc2nc(NC(=O)CSC3=NCCS3)sc2c1,81,1.1*,59,84,92,-1
O=C(c1cc(-c2cccs2)nc2ccccc12)N1CCN(S(=O)(=O)c2cccc(F)c2)CC1,76,21*,83,85,102,-1
CC(=O)c1c(C)[nH]c(C(=O)OCC(=O)Nc2cc(C(F)(F)F)ccc2N2CCOCC2)c1C,53,45,84,64,90,0
N#CC1=C(SCC(=O)NC23CC4CC(CC(C4)C2)C3)NC(=O)C(C#N)C12CCCCC2 (centres undefined),39,9.1*,56,50,80,·
Cc1ccc(C(=O)Nc2ccc(Cl)cn2)cc1,40,24*,63,44,79,1
COc1cc(C(=O)Nc2cccc(-c3nc4ccccc4o3)c2C)cc(OC)c1OC,105,76,66,90,79,0
Cc1ccc(C(=O)Nc2cc(C)c(OCC(=O)N3CCOCC3)c(C)c2)cc1,101,54,100,100,117,·
O=c1cc(CN2CCN(Cc3ccccc3)CC2)c2cc(Cl)ccc2o1,81,105,98,83,96,0
O=C(Nc1nnc(-c2ccccc2Cl)o1)c1ccc(S(=O)(=O)N2CCCCCC2)cc1,13,31*,3.0*,18,60,-1
CC(C)=CCC/C(C)=C/CC(C)(C)CNCCN1CCNCC1,1.2*,0.6*,1.5*,1.1*,1.7*,·
CN1C/C(=C/c2ccsc2)C(=O)/C(=C/c2ccsc2)C1,3.1*,·,·,3.5*,·,2
O=C(Nc1ccc(-c2nc3ccccc3o2)cc1)c1ccc(N2C(=O)C3C4C=CC(C4)C3C2=O)cc1 (centres undefined),80,15*,32,79,74,·
CN(C)c1ccc(N=Nc2ccccc2C(=O)OCC(=O)N(C)c2ccccc2)cc1,91,·,·,60,·,-15
C=CCc1ccccc1OCC(O)CN1CCN(CCN2C(=O)c3cccc4cccc(c34)C2=O)CC1 (centres undefined),3.7*,·,·,2.4*,·,5
SMILES,HCT116 PTEN-null,H69AR growth 86K,HUVEC prolif 384,bCat KO growth,Lung fibro prol,Phagocytosis inh
Cc1ccc2cc(C3C(C#N)=C(N)Oc4c3ccc3cccnc43)c(=O)[nH]c2c1 (centres undefined),93,37*,80,82,51,·
CC(C)Oc1cccc(-c2cc(C(=O)N3CCN(c4ncccn4)CC3)c3ccccc3n2)c1,15,15*,64,22,94,0
O=C(O)/C(=C/c1ccco1)NC(=O)c1ccccc1,91,·,·,96,·,-7
Cc1ccc(C(=O)N2CCN(c3ncnc4c3cnn4-c3ccccc3)CC2)cc1,·,21*,84,·,99,·
Cc1ccc2c(n1)CC(C)(C)CC2=O,98,·,·,106,·,·
C=C(C(=O)c1ccccc1)C(C)C(=C)C(=O)c1ccccc1,1.4*,·,·,2.4*,·,-6
CC(C)(C)OC(=O)N[C@@H](Cc1ccccc1)c1nnc(SCC(=O)c2ccc(Cl)cc2)o1,79,47,46,81,29*,-1
CC1(C)Cc2c(cnn2-c2ccccc2)C(=O)/C1=N\NC(=O)c1ccncc1,·,86,97,·,95,·
CC(C)OC(=O)c1cccc(NC(=O)c2ccccc2)c1,88,30*,85,79,101,·
COc1ccc(S(=O)(=O)N(CCc2ccccc2)CC(=O)O)cc1,99,90,99,105,97,2
Cc1csc(=N)n1CC(=O)N1CCc2ccccc21,106,92,93,79,101,-1
Brc1ccc(CSc2nnc(-c3ccco3)o2)cc1,90,·,·,90,·,-4
CC1(C)NC(=O)N(CC(O)Cn2nnc3ccccc32)C1=O (centres undefined),99,·,·,96,·,-1
CCCCCn1c(CN2CCN(c3cc(Cl)ccc3C)CC2)nc2c1c(=O)[nH]c(=O)n2C,10,3.5*,28*,7,87,·
CC1CCN(c2c(NCc3ccc(C(=O)N4CCN(C5CCCCC5)CC4)cc3)c(=O)c2=O)CC1,100,·,·,86,·,·
CCOc1ccc(-c2csc(Cn3c(CN4CCN(C)CC4)nc4ccccc4c3=O)n2)cc1,67,·,·,72,·,2
O=C(CS(=O)(=O)c1ccccc1)Nc1nc(-c2ccccc2)cs1,91,72,89,98,98,0
O=C(Nc1ccc2nc3n(c(=O)c2c1)CCCC3)c1cccc([N+](=O)[O-])c1,95,·,·,83,·,4
CCOC(=O)/C(N=Nc1c(Br)cc(Br)cc1Br)=C(\C)O,113,·,·,102,·,-1
CC(C)Oc1cc(O)c2c(=O)c(-c3ccc(O)cc3)coc2c1,74,11*,94,76,102,-1
Cc1cc2cc(CNC(=O)Cc3cccs3)ccc2n1C,·,38*,61,·,107,·
Cc1ccc2cc(CN(CCCO)S(=O)(=O)c3cccc4nsnc34)c(=O)[nH]c2c1,107,72,91,99,99,2
COc1ccc(-c2cc(C(=O)Nc3cc(C)n(Cc4ccc(Cl)cc4)n3)no2)cc1OC,70,14*,46,78,106,1
